Shown are actives, neighbours in structure and some others; about 0.89% of the full set was active somewhere.
Xi reactivation = activators of inactive X chromosome reactivation, primary screen, imaging, XiGFP fibroblasts, GFP high-content imaging, set 2. activation, % at 7.58 µM. 0.055% of 360,000 active. XiGFP mouse fibroblasts, % GFP-positive cells imaging, 3 d; cells co-treated with 5-aza-dC sensitizer; scaled so ellipticine positive control = 100%;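 active means mean normalized replicate activation at least 10% and every replicate at or above 10%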;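 further: 0% = median of on-plate neutral control wells and 100% = ellipticine 6 µM median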
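Assay system: SV40-immortalized XiGFP fibroblast cells, line 68-5-11; buffer or medium: DMEM plus 5-aza-dC sensitizer; compound: one concentration, pinned; timing: compounds 3 days, fix/stain 15 min at room temperature; benchmarks: positive control ellipticine, 6 µM final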
NTR1 ag = agonists of human NTR1, primary screen, imaging, U2OS cells, beta-arrestin-GFP, high content; Neurotensin receptor type 1 (Homo sapiens), P30989; NTR1-U2OS beta-arrestin-GFP spot imaging, agonist mode; activation, % at 20 µM; 0.17% of 330,000 active;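 active means activation at or above 40% of the spot to cytoplasm intensity ratio, with at least 20 cells analyzed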;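 further: 0% = DMSO without peptide and 100% = 100 nM NTR1 peptide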
Target sequence (P30989 whole entry, looked up): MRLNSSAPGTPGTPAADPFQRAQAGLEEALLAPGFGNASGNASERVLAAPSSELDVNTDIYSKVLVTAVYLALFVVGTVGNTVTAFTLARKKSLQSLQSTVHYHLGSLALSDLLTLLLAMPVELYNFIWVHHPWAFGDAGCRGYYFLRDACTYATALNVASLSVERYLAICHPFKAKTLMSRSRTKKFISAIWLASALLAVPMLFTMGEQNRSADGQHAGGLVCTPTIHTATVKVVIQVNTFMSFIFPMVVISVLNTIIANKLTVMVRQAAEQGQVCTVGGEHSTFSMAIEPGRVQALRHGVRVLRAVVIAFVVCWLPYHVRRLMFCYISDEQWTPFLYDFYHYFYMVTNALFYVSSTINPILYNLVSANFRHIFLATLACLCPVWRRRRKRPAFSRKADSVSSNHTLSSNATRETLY
T cell modulator = modulators of CD8 T cell-vesicle binding, primary screen, mouse 2C CD8+ T cells, flow cytometry; 0.068% of 330,000 active; response (vesicle binding), % at 7 µM; 2C CD8+ T cell-vesicle binding; stronger effect = lower value;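 active means response, share of CD8 T cells binding vesicles, and their 90th percentile fluorescence all below set limits, cut at about 80% in these data, passing the limit was not always enough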;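 further: values below 100% mean blocked vesicle binding to the CD8+ T cells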
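Incubation: binding step 1.5 h, 37 °C, antibody labelling 20 min, ice; system: murine 2C transgenic CD8+ T lymphocytes; technique: cytometric PE anti-B7-1 and Alexa647 anti-CD8 signals after 1% paraformaldehyde fixation; also added: QL9-charged Drosophila Ld/ICAM-1/B7-1 vesicles; control set: naked versus QL9-loaded vesicles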
V-ATPase pHluor = regulators of yeast V-ATPase proton pumping, primary screen, pHLuorin cytosolic pH fluorescence | S. cerevisiae | response, % at 10 µM | 0.37% of 350,000 active; in the data active means response mostly above about 7.3%, no sharp cut-off; inactive means mostly below about 5.4%; further: actives read high
Arr AP2 block = inhibitors of beta-arrestin/AP2 binding, primary screen, biochemical, GPCR trafficking, flow cytometry; 0.31% of 340,000 active; beta-arrestin 1 C-terminal peptide binding to AP2 beta2-adaptin appendage (human); inhibition, % at 10 µM; FITC-arrestin peptide / GST-AP2 beads; AP2 beta2 appendage carries R879A mutation; AID 504490, 2011;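 active means inhibition above a set limit, near 3 SD of compounds lacking own fluorescence, cut at about 54% in these data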;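 further: plate controls were DMSO wells for no effect and 5 µM unlabelled arrestin peptide for full effect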
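Assay system: GST-AP2 R879A bound to glutathione beads, E. coli-expressed; Medium: PBS with 0.05% Tween 20 and 0.1% BSA; Also added: fluorescein-tagged arrestin peptide at 50 nM final; Timing: 12 min plus 1 h, RT; Measured by: flow cytometry, FL1 (488/535 nm); Evaluation: percent drop in bead-associated FITC signal.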
MIN6 prolif-1 = inducers of MIN6 beta-cell proliferation, primary screen, ATP luminescence, uHTS; MIN6 cells proliferation, ATPlite luminescence, 48 h; cells starved in 0.2% serum; 100% = growth in 10% serum; 0.29% of 330,000 active; proliferation, % at 10 µM;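 active means compounds whose signal lies at least 3.5 SD above the mean of all wells on their plate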;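 further: 0% = DMSO-treated cells in low-serum medium and 100% = 10% serum control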
MIN6 prolif-2 = inducers of beta-cell proliferation in MIN6, confirmation, MIN6 cells, mouse; proliferation increase, % at 50 µM; ATPlite luminescence, 48 h; cells kept in 0.2% serum; scaled between 0.2% and 10% serum; shares compounds with MIN6 prolif-1; AID 463095, 2010; 920 tested, under 10 active;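 active means proliferation increase above 40% at any of the four tested concentrations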
* marks the source's active call; other numbers are inactive results.

Screening CCCC(=O)N1CCC2(CC1)CN(Cc1ccc(Cl)cc1)[C@H](CO)c1[nH]c3cc(OC)ccc3c12 returned Xi reactivation 0.2.
For NC(=O)c1cc([N+](=O)[O-])c(Cl)cc1NCc1cccnc1 the results were Xi reactivation 0.0, NTR1 ag 3.8, T cell modulator 362.1, V-ATPase pHluor 0.0, Arr AP2 block 16.7, MIN6 prolif-1 12.2* and MIN6 prolif-2 6.0.
COc1cccc(Cn2c(=O)c3[nH]cnc3n(-c3ccccc3C)c2=O)c1 was read as Xi reactivation 0.1, NTR1 ag 1.0, T cell modulator 343.5, V-ATPase pHluor -4.2, Arr AP2 block 10.7, MIN6 prolif-1 13.7* and MIN6 prolif-2 2.1.
Screening O=C1OC(Nc2ccc3c(c2)OCO3)c2ccccc21 (centres undefined) returned NTR1 ag 1.1, T cell modulator 126.8, V-ATPase pHluor 2.5, Arr AP2 block 8.7, MIN6 prolif-1 5.0* and MIN6 prolif-2 -6.0.
Screening CCCC(=O)Nc1c2c(nn1-c1ccccc1)CSC2 returned Xi reactivation 0.0, NTR1 ag 1.2, T cell modulator 296.6, V-ATPase pHluor 0.9, Arr AP2 block 39.4 and MIN6 prolif-1 4.4.
For CC1CCCCN1CCNC(=O)CCc1nnc2n(Cc3ccccc3)c(=O)c3ccccc3n12 (centres undefined) the results were Xi reactivation 0.2, NTR1 ag 8.4, T cell modulator 150.4, V-ATPase pHluor 1.6, Arr AP2 block -1.5 and MIN6 prolif-1 2.3.
C[C@@H]1C[C@@H]2OC(=O)[C@]3(C)[C@H]2[C@@H](OC3(C)O)[C@]2(C)C(=O)CC[C@H]12 (some centres undefined) was read as NTR1 ag -2.3, T cell modulator 504.2, MIN6 prolif-1 10.8* and MIN6 prolif-2 0.5.
Fc1ccc(OCc2nn[nH]n2)c(F)c1 was read as Xi reactivation 0.1, NTR1 ag 1.5, T cell modulator 487.7, V-ATPase pHluor -4.5, Arr AP2 block 15.1, MIN6 prolif-1 7.1* and MIN6 prolif-2 0.5.
COc1cc(C(=O)N/C(=C\c2cn(S(=O)(=O)N(C)C)c3ccccc23)C(=O)NCCCO)cc(OC)c1OC was read as Xi reactivation 0.2, NTR1 ag 0.5, T cell modulator 232.8, V-ATPase pHluor 1.4, Arr AP2 block -13.4, MIN6 prolif-1 8.6* and MIN6 prolif-2 -2.6.
For CC(NC(=O)OC(C)(C)C)C(=O)Oc1cc2oc(=O)cc(-c3ccccc3)c2cc1Cl (centres undefined) the results were NTR1 ag 0.6, T cell modulator 417.8, V-ATPase pHluor 6.4, Arr AP2 block 9.9, MIN6 prolif-1 5.9* and MIN6 prolif-2 -6.2.
Screening CCOc1ncccc1C(=O)Nc1ccc(C)cn1 returned Xi reactivation 0.6, NTR1 ag -0.4, T cell modulator 257.4, V-ATPase pHluor 3.2, Arr AP2 block -0.7, MIN6 prolif-1 11.0* and MIN6 prolif-2 2.1.
`COc1ccc(-c2cnc3c(c2)C(=O)N([C@@H](C)CO)C[C@H](C)[C@H](CN(C)C(=O)Cc2ccncc2)O3)cc1` gave Xi reactivation 1.9.
CCOc1ccc(CCNC(=O)CN(C)S(=O)(=O)c2cccc3nsnc23)cc1OCC was read as NTR1 ag 0.2, T cell modulator 374.6, V-ATPase pHluor 1.0, Arr AP2 block -5.7 and MIN6 prolif-1 -3.1.
`CC(C)=CC/C=C1\CCC(C(=O)O)C(C(=O)O)C1` (centres undefined) gave NTR1 ag 1.5, T cell modulator 488.8, V-ATPase pHluor 1.7, Arr AP2 block 0.9, MIN6 prolif-1 5.5* and MIN6 prolif-2 -2.0.
`CCOc1ccc(CCNC(=O)CCCn2c(=O)c3cccn3c3cccnc32)cc1OCC` gave Xi reactivation 0.0, NTR1 ag 0.4, T cell modulator 689.2, V-ATPase pHluor 3.2, Arr AP2 block 37.5, MIN6 prolif-1 16.9* and MIN6 prolif-2 1.1.
FC(F)Sc1nnc(-c2cccs2)n1-c1ccccc1 was read as NTR1 ag -0.1, T cell modulator 322.9, V-ATPase pHluor 0.7, Arr AP2 block -9.7, MIN6 prolif-1 9.6* and MIN6 prolif-2 5.1.
Screening CC(=O)c1sc(NC(=O)CS(=O)(=O)c2ccccc2)nc1C returned Xi reactivation 0.2, NTR1 ag -0.8, T cell modulator 458.0, V-ATPase pHluor 0.5, Arr AP2 block 8.6 and MIN6 prolif-1 8.1.
C=CCn1c(SCC(C)=O)nc2sc3c(c2c1=O)CCC3 was read as Xi reactivation 0.0, NTR1 ag 3.2, T cell modulator 180.4, V-ATPase pHluor 0.2, Arr AP2 block 0.1 and MIN6 prolif-1 6.1.
For CCOC(=O)c1cnc2c(C)cccc2c1NCCc1ccc(OC)c(OC)c1 the results were NTR1 ag 18.7, T cell modulator 881.5, V-ATPase pHluor -0.5, Arr AP2 block 7.3 and MIN6 prolif-1 2.8.
Cc1ccc2nc(/C(C#N)=C\c3ccc(N4CCOCC4)o3)[nH]c2c1 was read as NTR1 ag -2.8, T cell modulator inactive, V-ATPase pHluor 2.8, Arr AP2 block -13.6 and MIN6 prolif-1 -3.1.
CC(C)CNC(=O)COC(=O)c1ccccc1SCC(=O)NCC(C)C was read as Xi reactivation 0.0, NTR1 ag 1.9, T cell modulator 290.4, V-ATPase pHluor -1.6, Arr AP2 block -3.9, MIN6 prolif-1 7.8* and MIN6 prolif-2 1.7.
For CCOC(=O)C1(C(=O)OCC)NC(=O)CC1C (centres undefined) the results were Xi reactivation 0.0, V-ATPase pHluor 0.2 and Arr AP2 block -1.2.
For C[C@H]1CCCCO[C@H](CN(C)C(=O)Nc2ccccc2)[C@@H](C)CN([C@@H](C)CO)C(=O)c2cc(NS(=O)(=O)c3ccc(Cl)cc3)ccc2O1 the results were Xi reactivation 0.0.
COc1ccc2c3c(n(C)c2c1)[C@@H](CO)N(C(C)=O)CC31CN(C(=O)NC(C)C)C1 was read as Xi reactivation 0.2.
CN(C)CC(=O)N[C@@H]1CC[C@H](CCNC(=O)C2CCCC2)O[C@@H]1CO was read as Xi reactivation -0.4.
